In series [1] the test system is Mus musculus. Put plainly: Maximum inhibition of LTB4 formation at dose 15 mg/kg in mouse. The series is classed as functional.
The target of series [2] is T1, Polyunsaturated fatty acid 5-lipoxygenase (Rattus norvegicus, UniProt P12527).
T1 sequence (P12527 whole entry): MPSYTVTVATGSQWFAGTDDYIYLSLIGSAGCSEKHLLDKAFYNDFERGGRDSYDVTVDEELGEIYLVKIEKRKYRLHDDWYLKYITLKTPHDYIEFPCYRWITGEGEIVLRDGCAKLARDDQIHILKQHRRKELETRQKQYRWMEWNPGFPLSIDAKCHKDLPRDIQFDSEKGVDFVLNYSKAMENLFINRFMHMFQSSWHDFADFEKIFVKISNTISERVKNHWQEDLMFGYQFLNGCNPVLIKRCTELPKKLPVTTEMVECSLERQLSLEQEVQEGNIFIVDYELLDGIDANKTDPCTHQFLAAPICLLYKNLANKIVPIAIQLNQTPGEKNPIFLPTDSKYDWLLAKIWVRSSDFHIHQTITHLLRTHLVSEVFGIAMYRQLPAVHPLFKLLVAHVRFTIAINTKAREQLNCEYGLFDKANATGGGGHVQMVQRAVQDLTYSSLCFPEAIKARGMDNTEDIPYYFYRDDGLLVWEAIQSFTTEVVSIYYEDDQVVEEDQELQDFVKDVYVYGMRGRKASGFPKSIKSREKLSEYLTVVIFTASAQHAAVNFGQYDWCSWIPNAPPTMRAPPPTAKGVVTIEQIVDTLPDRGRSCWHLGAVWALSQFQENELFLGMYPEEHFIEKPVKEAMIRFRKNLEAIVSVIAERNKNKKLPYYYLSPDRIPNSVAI
The experiment in a line: Inhibitory activity against rat 5-lipoxygenase by using continuous oxygen consumption assay. The procedure, abridged: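 Semipurified cytosolic 5-LO from rat basophilic leukemia (RBL-1) cells; continuous oxygen-electrode assay of oxygen consumption; IC50.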

The species named for series [3] is Mus musculus. Put plainly: Compound was tested to inhibit Leukotriene formation in A-23187-stimulated mouse whole blood using […] ex vivo. The series is classed as functional. The conditions noted are these: Mus musculus, Blood; read-out: ED50.
The species named for series [4] is Mus musculus. The experiment in a line: Percentage inhibition of LTB4 formation after 6 hr in mouse. The series is classed as functional.
Series [5] concerns Mus musculus. The experiment in a line: Percentage inhibition of LTB4 after 6 hr at dose 2 mg/kg in mouse. The series is classed as functional.
Series [6] concerns Mus musculus. Put plainly: Maximum inhibition of LTB4 at dose 2 mg/kg in mouse. The series is classed as functional.
The species named for series [7] is Homo sapiens. Put plainly: Glucuronidation rates in human liver microsomes. The series is classed as functional. The procedure, abridged:
(§1)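 Liver microsomes (fresh male CD-1 mouse >10 weeks, or frozen human donor) at 0.25–1.0 mg/mL protein. Incubated with 2.5 mM substrate, 15 mM [14C]UDP-glucuronic acid, 10 mM MgCl2 and 2% BSA in 100 mM sodium phosphate pH 7.4, at 37 °C for 1–4 h. Stopped with 20% acetonitrile; glucuronide quantified by HPLC. Mean of duplicates.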
A general note: Microsomes from liver hold many membrane-bound enzymes, among them those of drug oxidation.

Series [8] deals with Mus musculus. Put plainly: Compound was tested to inhibit Leukotriene formation in mouse sensitized with 1BD8 cells after 7 hr of compound administration, activity expressed as percent of control. The series is classed as functional. On the set-up: concentration or dose not given beside the values.
Series [9] is filed under the species Mus musculus. Put plainly: Inhibition of Leukotriene formation in mouse adoptive peritoneal anaphylaxis assay ex vivo. The series is classed as functional. The settings on record: Mus musculus.
The species named for series [10] is Mus musculus. The experiment in a line: Glucuronidation rates in mouse liver microsomes. The series is classed as functional. The procedure, abridged:
as §1

Series [11] concerns the target T2, Polyunsaturated fatty acid 5-lipoxygenase (Mus musculus) (UniProt P48999).
T2 sequence (whole entry): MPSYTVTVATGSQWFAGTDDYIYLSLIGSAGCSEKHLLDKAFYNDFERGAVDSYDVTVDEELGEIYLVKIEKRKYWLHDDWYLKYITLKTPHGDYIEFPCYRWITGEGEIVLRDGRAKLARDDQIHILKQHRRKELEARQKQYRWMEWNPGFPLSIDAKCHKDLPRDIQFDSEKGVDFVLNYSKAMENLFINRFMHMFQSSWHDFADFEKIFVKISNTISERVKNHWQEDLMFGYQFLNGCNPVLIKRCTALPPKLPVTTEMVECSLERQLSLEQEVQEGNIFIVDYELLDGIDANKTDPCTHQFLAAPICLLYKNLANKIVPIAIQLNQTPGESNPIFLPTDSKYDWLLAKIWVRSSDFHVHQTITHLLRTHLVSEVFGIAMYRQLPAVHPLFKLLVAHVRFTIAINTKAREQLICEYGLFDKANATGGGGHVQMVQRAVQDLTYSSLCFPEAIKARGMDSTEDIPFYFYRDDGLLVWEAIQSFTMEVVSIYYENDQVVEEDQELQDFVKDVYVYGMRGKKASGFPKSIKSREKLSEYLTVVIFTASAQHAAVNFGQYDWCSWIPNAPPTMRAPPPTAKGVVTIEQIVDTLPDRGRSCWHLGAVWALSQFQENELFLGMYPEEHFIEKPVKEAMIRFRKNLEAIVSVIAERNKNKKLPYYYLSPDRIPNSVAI
Put plainly: Inhibition of leukotriene formation in A-23187-stimulated mouse whole blood using […] ex vivo, activity expressed as percent of control. The series is classed as functional, tissue-based. Further details: scale not given: the % may be the effect or the level left.

A short description of series [12]: Compound was administered intravenously in monkey to evaluate plasma clearance values. The series is classed as ADME, organism-based. The conditions noted are these: simiiformes, in vivo, iv. The procedure, abridged:
(§2)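 IV infusion over 15 min via saphenous (monkey) or cephalic (dog) vein catheter, 1–1.4 mg/kg in 7.5% (w/v) aqueous (2-hydroxypropyl)-β-cyclodextrin; male cynomolgus monkeys and beagle dogs, N = 3. Chilled plasma analysed by HPLC. Noncompartmental parameters were estimated per animal and then averaged. CLp = dose/AUC, with AUC by linear/log-linear trapezoidal rule.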

Series [13] concerns Mus musculus. The experiment in a line: Compound was administered intravenously in mouse to evaluate half life; ID= Iinsufficient data to calculate parameter. The series is classed as ADME, organism-based. The conditions noted are these: in vivo, iv. The procedure, abridged: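 Male CD-1 mice given 0.5 mg/kg IV by lateral tail vein over 5–10 s, in ethanol/propylene glycol 30:70 v/v; N = 3 per time point with terminal sampling under ether. Plasma HPLC, LOQ 0.05 μg/mL. Mean concentration per time point before noncompartmental analysis. Half-life from slope of log-concentration profile; CLp = dose/AUC.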

Series [14] has as its system Canis familiaris. The experiment in a line: Compound was administered intravenously in dog to evaluate plasma clearance values. The settings on record: in vivo, iv. The series is classed as ADME, organism-based, Canis lupus familiaris. The procedure, abridged: as §2

Molecules are shown by their SMILES.

Broadly, the IC50 is the concentration needed to halve the response being measured. Broadly, the ED50 is the midpoint of the dose-response relation. For orientation: Inhibition means the percentage by which the read-out fell short of the control. In [1], `NC(=O)N(O)C1CCCc2cc(OCc3ccccc3)ccc21` (stereo in doubt; 3a) registered a Max inhibition of 61. In [2], this compound showed a half-maximal inhibitory concentration (IC50) of 1800 nM. Besides, in [3], the ED50 worked out at 9.9 mg/kg. This compound also had an Inhibition in series [4] of 67%.
Broadly, the inhibition in vivo is the share of the control response that was lost under treatment. Take `CC(c1cc2ccccc2s1)N(O)C(N)=O` (stereo not given) [ZILEUTON]: at 2 mg/kg the inhibition in vivo in series [5] was 40%. In addition, the Max inhibition in [6] worked out at 70. In addition, the Rate of formation (nM (mg of protein)-1) in series [7] was determined as 6.8; in [10], 0.7. Also, the Activity in series [8] was -10%; in series [11] it was -78%. Also, the ED50 in series [3] and in series [9] was 1 mg/kg each time.
Consider `NC(=O)N(O)C1COc2cc(OCc3ccccc3)ccc21` (single isomer, unassigned; (-)), for which the Clp in [12] was found to be 10.3 mL/min; in [14] it was 10.9 mL/min. Further, in series [13], the T1/2 result was “Insufficient data”.

Values taken from ChEMBL document CHEMBL1129750, “Bicyclic N-hydroxyurea inhibitors of 5-lipoxygenase: pharmacodynamic, pharmacokinetic, and in vitro metabolic studies characterizing N-hydroxy-N-(2,3-dihydro-6-(phenylmethoxy)-3-benzofuranyl)urea” (J Med Chem, 1996).
